Screens: PubChem BioAssay, several laboratories
Ecoli rRNA inh – reduced GFP signal of wild-type E. coli, primary screen, bacterial rRNA inhibitor project, GFP/RFP fluorescence, OD600, single point; AID 720706, 2013; hit rate 1.6% among 350,000; GFP signal change (wild-type ribosome), % (test concentration not listed); E. coli WT GFP vs humanized-ribosome RFP mutants, 24 h; hits give low values; DMSO median 0, no signal -100;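 active means significant combined selectivity score with lowered wild-type GFP, culture density cut under 30%, mutant RFP and density less affected; inactive means any of these conditions unmet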
Mot1-301 SUMO – yeast Mot1-301 growth rescue at high temperature, primary screen, SUMOylation pathway inhibitor project, S. cerevisiae, ATP luminescence, 38.5C; growth rescue, % at 18.8 µM; hit rate 1% among 320,000; S. cerevisiae Mot1-301 growth rescue; percent above DMSO median, 100 means doubled;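 active means every valid replicate shows activation above 250% relative to neutral control wells; inactive means the rest, any valid replicate at or below 250%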;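 further: OY570 slx delta 5 strain wells were the positive control but not used for scaling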
PglD inh – C. jejuni PglD acetyltransferase inhibitors, primary screen, biochemical, DTNB colorimetric, single point | purified PglD enzyme, DTNB colorimetric CoA detection | inhibition, % at 12.5 µM | hit rate 0.098% among 360,000 | AID 602405, 2012; in the data active means inhibition above about 16%, passing the limit was not always enough
Cneo AK release – Cryptococcus neoformans cell lysis inducers, primary screen, AK release luminescence, single concentration | lysis activity, % at 15 µM | C. neoformans lysis, adenylate kinase release luminescence, 4 h; normalised: neutral wells 0, clomiphene wells 100 | hit rate 0.2% among 360,000;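 active means mean lysis activity across replicates of at least 80%, whatever share of replicates individually reach that level; inactive means mean lysis activity below 80%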
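Assay system: C. neoformans cells. Amount: yeast cell density of 5 × 10^6 cells/mL. Technique: AK luminescence. Buffer or medium: YPD. Times: static 4 h at 37 °C with compound, 1 h detection. Dosing: single-point compound dose. Read-out: lysis from increased AK signal.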
CR mimetic SO – reduction of superoxide in aged yeast, primary screen, HTS; AID 2690, 2010; S. cerevisiae aged cells, superoxide DHE fluorescence; hits give low values; hit rate 0.18% among 330,000; superoxide response (% of plate mean), % at 10 µM;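 active means superoxide response under a set limit, about three screen SD below normal, cut at about 65% in these data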;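 further: yeast aged for seven days with compound at 30 °C before DHE staining; 100% = average MFI of all compound-treated wells on the plate with controls excluded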
An asterisk follows results filed as active. Rows were chosen to be rich in hits. Some 2.2% of all compounds tested hit in one or more screens of this group.

What do the screens show for `CCOC(=O)c1sc(NC(=O)CCSC)nc1C`?
Mot1-301 SUMO: 16; PglD inh: 5; Cneo AK release: 1; CR mimetic SO: 93

How did COc1ccccc1OCc1ccc(C(=O)Nc2cc(OC)c(OC)c(OC)c2)o1 do in these assays?
Ecoli rRNA inh: -22*; Mot1-301 SUMO: 98; PglD inh: 0; Cneo AK release: 0; CR mimetic SO: 100

How did COc1ccccc1C(=O)COC(=O)CNC(=O)c1ccc(Br)o1 do in these assays?
Ecoli rRNA inh: -5; Mot1-301 SUMO: 269; PglD inh: 4; Cneo AK release: 5; CR mimetic SO: 116

What do the screens show for `Cc1noc(C)c1S(=O)(=O)Nc1cccc2c1O[C@H](CN(C)Cc1ccc(-c3ccccc3)cc1)[C@H](C)CN([C@@H](C)CO)C2=O`?
Ecoli rRNA inh: 2; PglD inh: 1; Cneo AK release: 1

Results for C[C@H](CO)N1C[C@H](C)[C@H](CN(C)S(=O)(=O)c2ccccc2)Oc2ncc(-c3cccc(F)c3)cc2C1=O ?
Ecoli rRNA inh: -6; PglD inh: 2; Cneo AK release: 2

What do the screens show for `Cc1noc(C)c1S(=O)(=O)N(C)C[C@H]1Oc2ccc(NC(=O)Nc3ccc(C(F)(F)F)cc3)cc2C(=O)N([C@H](C)CO)C[C@@H]1C`?
Ecoli rRNA inh: -5

Results for COC(=O)C1CCN(C(=O)CSc2nnc(-c3ccncc3)o2)CC1 ?
Mot1-301 SUMO: 312*; PglD inh: -12; Cneo AK release: -1; CR mimetic SO: 96

What do the screens show for `CO[C@H]1CN(C)C(=O)c2cc(NS(=O)(=O)c3ccc(C)cc3)ccc2OC[C@H](C)N(C)C[C@@H]1C`?
Ecoli rRNA inh: 2; PglD inh: 2; Cneo AK release: 5

Results for O=C(c1c[nH]c(C(=O)N2CCN(c3ccccc3F)CC2)c1)c1cccc(Cl)c1Cl ?
Ecoli rRNA inh: -28*; PglD inh: -5; Cneo AK release: 2

Results for COc1ccc(S(=O)(=O)N(C)C[C@@H]2Oc3ccc(NC(=O)C4CC4)cc3C(=O)N([C@H](C)CO)C[C@H]2C)cc1 ?
Ecoli rRNA inh: 3; PglD inh: 16*; Cneo AK release: 55

Results for O=C(/C=C/c1ccccc1Cl)NCCc1ccccc1 ?
Ecoli rRNA inh: -26*; Mot1-301 SUMO: 6; PglD inh: 3; Cneo AK release: -1; CR mimetic SO: 110

How did O=C(Nc1ccc(F)cc1)N[C@@H]1C=C[C@H](CC(=O)N2CCOCC2)O[C@@H]1CO do in these assays?
Ecoli rRNA inh: 2; PglD inh: 1; Cneo AK release: 1

Results for CCNC(=O)C[C@@H]1CC[C@H]2[C@H](COc3ccc(NC(=O)Nc4ccc(Cl)cc4)cc3C(=O)N2C)O1 ?
Ecoli rRNA inh: -4; PglD inh: 3; Cneo AK release: 1

What do the screens show for `C=CCC1(O)C(=O)N2C(=C1C(=O)OCC)c1ccc3ccccc3c1CC2(C)C` (stereo not given)?
Mot1-301 SUMO: -10; PglD inh: 0; Cneo AK release: 1; CR mimetic SO: 101

What do the screens show for `CCOC(=O)N1CCC(N(CCCOC)C(=O)Nc2ccc(CC)cc2)CC1`?
Ecoli rRNA inh: -1; Mot1-301 SUMO: 15; PglD inh: -6; Cneo AK release: 13; CR mimetic SO: 83

How did CSc1cccc(NC(=O)CSc2nc3ccccc3o2)c1 do in these assays?
Ecoli rRNA inh: -25*; Mot1-301 SUMO: 21; PglD inh: 5; Cneo AK release: -1; CR mimetic SO: 100

What do the screens show for `O=C(CSc1ccccc1)Nc1ccccc1N1CCOCC1`?
Mot1-301 SUMO: -15; PglD inh: 5; Cneo AK release: 0; CR mimetic SO: 93
